The text below walks through data of PMC5346068 (ACS infectious diseases, 2017).

One data set concerns T. brucei. Description: T. brucei in vitro growth inhibition. It is filed as cell-based. The note with it: Trypanosoma brucei, read-out: T. brucei EC50.
Data set [1] can be described thus: MRC5-SV2 human lung cell toxicity. It is filed as cell-based. The note with it: MRC5-SV2 human lung cells.
A further data set can be described thus: Aqueous solubility. It is filed as physicochemical.
Data set [2] is described as follows: Human plasma protein binding. It is filed as in vitro ADME.
Data set [3] can be described thus: Human liver microsome clearance. The note with it: liver microsomes. The class given is in vitro ADME. Background: Liver microsomes are a subcellular fraction often used to study metabolism.
The nature of another data set: Rat hepatocyte clearance. The class given is in vitro ADME. The note with it: rat hepatocytes.
The nature of a further data set: logD 7.4. It is filed as physicochemical. The note with it: pH 7.4.
Data set [4] in a line: Mouse plasma and brain pharmacokinetics. It is filed as in vivo, female BALB/c mice. The note with it: female, BALB/c, brain, ip, 10 mg/kg. An outline of the steps:
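Female BALB/c mice received a single intraperitoneal 10 mg/kg dose of test compound. Drug levels were measured in plasma and brain, and the brain-to-plasma ratio and brain concentration were taken at the 24 h time point.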

For data set [5], the system named is T. b. brucei (GVR 35 strain). The data set can be described thus: Murine CNS infection model. It is filed as in vivo, mouse. The note with it: tail blood; for mice with no detectable parasitemia, day 28: 1 at 20 mg/kg/day days 21-25, Berenil single 40 mg/kg day 21. An outline of the steps: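 Mice were infected on day 0 with T. b. brucei GVR 35, in two groups of 5, and checked for parasitemia on day 14. The control group got a single 40 mg/kg Berenil dose on day 21, then vehicle (DMSO in PBS) on days 22–25. The treated group got test compound at 20 mg/kg/day on days 21–25 and again on days 28–32. Tail blood was examined on days 14, 28, 35, 39 and 43.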

A further data set deals with T1, T. brucei MetRS (Trypanosoma brucei brucei, UniProt Q38C91).
T1 sequence (Q38C91 1-773): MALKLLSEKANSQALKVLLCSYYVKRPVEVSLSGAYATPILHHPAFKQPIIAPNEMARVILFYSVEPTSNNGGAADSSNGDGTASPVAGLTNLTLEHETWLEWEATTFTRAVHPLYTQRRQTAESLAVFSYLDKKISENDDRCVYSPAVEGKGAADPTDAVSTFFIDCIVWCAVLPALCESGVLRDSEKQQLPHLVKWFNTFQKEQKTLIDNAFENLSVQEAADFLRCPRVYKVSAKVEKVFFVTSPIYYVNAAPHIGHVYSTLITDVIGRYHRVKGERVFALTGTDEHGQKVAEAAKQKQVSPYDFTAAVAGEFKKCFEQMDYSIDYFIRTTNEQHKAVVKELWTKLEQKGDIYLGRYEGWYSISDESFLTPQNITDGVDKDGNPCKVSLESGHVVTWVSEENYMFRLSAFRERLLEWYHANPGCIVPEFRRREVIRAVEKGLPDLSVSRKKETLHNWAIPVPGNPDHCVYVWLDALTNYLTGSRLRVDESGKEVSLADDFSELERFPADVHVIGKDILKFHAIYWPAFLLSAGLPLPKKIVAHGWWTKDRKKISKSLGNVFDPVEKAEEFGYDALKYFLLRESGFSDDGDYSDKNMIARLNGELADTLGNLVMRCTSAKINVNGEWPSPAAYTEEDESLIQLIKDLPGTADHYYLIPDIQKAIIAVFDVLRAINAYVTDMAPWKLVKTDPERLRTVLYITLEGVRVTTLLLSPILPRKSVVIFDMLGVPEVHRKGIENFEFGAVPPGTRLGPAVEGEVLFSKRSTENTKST
The data set can be described thus: T. brucei MetRS inhibition assay. It is filed as biochemical.

A further data set relates to wild-type T. brucei. Description: Wild-type T. brucei growth inhibition assay. It is filed as cell-based. The note with it: Trypanosoma brucei, read-out: WT EC50.
In another data set the test system is 1433-resistant T. brucei. The data set can be described thus: microbe, parasite or virus in culture. The class given is cell-based, Trypanosoma brucei. The note with it: for EC50: Trypanosoma brucei, read-out: 1433 resistant EC50; for 1433 resistant EC50 / WT EC50: fold shift resistant vs wild-type.
In another data set the test system is T. brucei rhodesiense. The note with it: T. brucei rhodesiense mouse model of HAT; cited from earlier work.

Converted amounts (≈) assume the structure as drawn. “Also recorded” adds a separate entry of the source.

As usually defined, the EC50 is the concentration giving half of the maximal effect. Usually solubility stands for the dissolved amount per volume that the medium holds. A high value points to a readily soluble substance. As usually defined, the fraction unbound is free concentration divided by total concentration. Higher therefore signals weak binding. A word on the microsomal CLint: it is the rate of metabolic loss divided by the concentration. Higher therefore signals faster metabolism. The term logD denotes lipophilicity at a set pH, counting ionised and neutral species. In general, IC50 refers to the concentration that gives 50% inhibition. On to `OCCn1c(CNCCCNc2nc3ccccc3[nH]2)cc2c(Cl)cc(Cl)cc21` [Compound 1, 2-(2-(((3-((1H–Benzo[d]imidazol-2-yl)amino)propyl)amino)methyl)-4,6-dichloro-1H–indol-1-yl)ethan-1-ol], for which the EC50 in the data set with T. brucei stood at 0.96 nM; in [1], 12 µM; in the data set on wild-type T. brucei, 0.13 ± 0.01 nM; in the data set with 1433-resistant T. brucei, 14 ± 1 nM. In “Aqueous solubility”, this molecule came in with a solubility of 6.33 µM (≈ 2.74 µg/mL). Moreover, the fraction unbound in data set [2] is under 0.001. The molecule also returned a microsomal CLint in data set [3] of 24 µL/min/mg. Moreover, the “Rat Hepatocyte Clint” value in “Rat hepatocyte clearance” came out at 24.9 µL/min/10^6. Besides, the logD in the data set “logD 7.4” stood at 4. Moreover, the concentration at 24 h in data set [4] turned out to be 31.6 ng/g. Also, the “mice with no detectable parasitemia, day 28” value in data set [5] is listed as 3/5. The “parasitemia, day 39” value in data set [5] is given as “full relapse of parasites in the blood”. The same molecule gave an IC50 on T. brucei MetRS of under 25 nM. In addition, the “1433 resistant EC50 / WT EC50” value in the data set with 1433-resistant T. brucei was determined as 108. The “efficacy in bloodstream infection mouse model” value in the data set on T. brucei rhodesiense is reported as “cured a bloodstream infection”.
As for `CC(=O)NCC(=O)O.CC(=O)NCC(=O)O.N=C(N)c1ccc(N=NNc2ccc(C(=N)N)cc2)cc1` [Berenil], in data set [5], the “mice with no detectable parasitemia, day 28” value was “no detectable levels of parasitemia” and the “parasitemia, day 39” value is on record as “no detectable levels of parasitemia”. Besides, in [5] (day 43, group of 5 mice), the “mice showing a relapse, day 43” value is on record as 2.
For `N=C(N)c1ccc(OCCCCCOc2ccc(C(=N)N)cc2)cc1` [Pentamidine, reference compound], the “T. brucei MetRS inhibition” value on T. brucei MetRS (up to 10 µM) is “no T. brucei MetRS inhibition; also recorded: does not inhibit T. brucei MetRS”. Besides, the EC50 in the data set on wild-type T. brucei turned out to be 1.5 ± 0.2 nM. Besides, in the data set with 1433-resistant T. brucei, the EC50 came to 1.1 ± 0.1 nM and the “1433 resistant EC50 / WT EC50” value worked out at 0.73.
